Measured values taken from ChEMBL document CHEMBL1133717, “Soft drugs. 12. Design, synthesis, and evaluation of soft bufuralol analogues” (J Med Chem, 2000).

Legend:
Type in all cases: ADME
[1] = Half-life in rat blood; evaluated by enzymatic hydrolysis
Outline: (§1)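 Incubation in fresh heparinized male Sprague-Dawley rat blood (used within 30 min) at 37.0 ± 0.1 °C, compound added in methanol at 1:10. Timed samples were quenched in cold methanol and centrifuged; the supernatant (12 µM final) was analysed by HPLC for ester and acid metabolite.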

[2] = Half-life was evaluated by chemical hydrolysis
Outline: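 pH 12.0 buffer (0.01 N NaOH, isotonic phosphate 0.5 mM) at 37.0 ± 0.1 °C, with an initial ester concentration of 120 µM. Timed samples were quenched 1:10 in cold methanol (12 µM final) and analysed by HPLC. The pseudo-first-order rate constant came from a linear regression of ln(peak area) versus time, and the half-life was derived from it.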

[3] = Evaluated for apparent pseudo first-order hydrolytic rate constant(K) in chemical hydrolysis
[4] = Half-life in rat blood evaluated by enzymatic hydrolysis; outline: as §1
Rattus norvegicus = species on record: Rattus norvegicus; test: Evaluation of apparent pseudo-first-order hydrolytic rate constant(k) by enzymatic hydrolysis in rat blood at 37+/-0.1 degree Centigrade
Outline: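 Freshly drawn heparinized blood from male Sprague-Dawley rats, used within 30 min. Compound in methanol (0.1 mL) was mixed with blood (0.9 mL) at 37.0 ± 0.1 °C. Timed aliquots were mixed with cold methanol, frozen and centrifuged (24 000 rpm, 3 min), giving a final sample concentration of 12 µM. Ester loss was followed by HPLC of the supernatant, and the pseudo-first-order k was obtained from ln(peak area) versus time.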

SMILES | half-life [1] [min] | half-life [2] [min] | k [3] [min⁻¹] | half-life [4] [min] | k (Rattus norvegicus) [min⁻¹]
CCOC(=O)Cc1cccc2cc(C(O)CNC(C)(C)C)oc12 (centres undefined) | < 0.15 | 8.2 | 0.084 |  | 
CC(C)(C)NCC(O)c1cc2cccc(CC(=O)OC3CCCCC3)c2o1 (centres undefined) |  | 15.2 | 0.045 | 6.2 | 0.111
CSCOC(=O)Cc1cccc2cc(C(O)CNC(C)(C)C)oc12 (centres undefined) |  | 25 | 0.027 | < 0.15 | 
COC(=O)Cc1cccc2cc(C(O)CNC(C)(C)C)oc12 (centres undefined) |  | 7.2 | 0.096 | < 0.15 | 
CC(C)(C)NCC(O)c1cc2cccc(CC(=O)OC(C)(C)C)c2o1 (centres undefined) |  | 75.7 | 0.091 | 99 | 0.007
CC(C)(C)NCC(O)c1cc2cccc(CC(=O)OCCC34C[C@H]5C[C@@H](C3)C[C@@H](C4)C5)c2o1 (some centres undefined) |  | 150 | 0.0016 | < 0.15 | 
CC(C)OC(=O)Cc1cccc2cc(C(O)CNC(C)(C)C)oc12 (centres undefined) |  | 45.7 | 0.015 | 16.6 | 0.0417
